Source: ChEMBL document CHEMBL1671640, “Antifungal activities of human beta-defensins HBD-1 to HBD-3 and their C-terminal analogs Phd1 to Phd3” (Antimicrob Agents Chemother, 2009)
≈ marks a conversion by molar mass, not a printed value. Calls of active or inactive are those of the source. No cut-off for these calls is given here. Where a SMILES comes first, the peptide text is derived from it. Bridges are numbered along the chain shown (N, C = ends).

Assays:
[1] = tested on: Candida albicans; test: Drug uptake in Candida albicans ATCC 18804 assessed as cellular localization at MFC50 by confocal fluorescence microscopy; assay type: ADME, organism-based; details: in vivo
Procedure, shortened: (§1)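 C. albicans treated 15 min at 30°C with N-terminally carboxyfluorescein-labelled peptides at 50% MFC plus 4 µg/ml propidium iodide. Untreated cells served as control. Examined by confocal microscopy using 488- and 543-nm laser lines, 63× water objective and 1 airy unit optical sections.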

[2] = tested on: Candida albicans; test: Fungicidal activity against Candida albicans ATCC 18804 assessed as […] killing rate at 2 times MFC in presence of 100 mM NaCl; assay type: functional
Procedure, shortened: (§2)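 Mid-log cells at 10^6/ml in 10 mM phosphate buffer pH 7.4 containing added NaCl (25 or 100 mM), CaCl2 (0.5 or 5 mM) or MgCl2 (0.5 or 25 mM). Peptides at the stated multiple of MFC, 2 h at 30°C. Aliquots diluted and plated on YEPD agar for 24 h. Colonies counted and percent killing calculated. Three independent experiments in duplicate.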

[3] = tested on: Candida albicans; test: Fungicidal activity against Candida albicans ATCC 18804 at MFC in presence of 0.5 mM Mg2+; assay type: functional, organism-based; procedure, shortened: as §2
[4] = tested on: Candida albicans; test: Induction of membrane damage in Candida albicans ATCC 18804 at 50% MFC by propidium iodide staining; assay type: functional, organism-based; procedure, shortened: as §1
[5] = tested on: Candida albicans; test: Fungicidal activity against Candida albicans ATCC 18804 at MFC in presence of 100 mM NaCl; assay type: functional, organism-based; procedure, shortened: as §2
[6] = tested on: Candida albicans; test: Induction of membrane damage in Candida albicans ATCC 18804 by Sytox green dye influx assay; assay type: functional, organism-based
Procedure, shortened: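 Mid-log cells (10^7 CFU/ml) washed and resuspended in phosphate buffer with 1 µM Sytox green at 30°C. Once basal fluorescence was constant, peptide was added and the fluorescence increase recorded at excitation 488 nm and emission 540 nm.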

[7] = Toxicity in human Erythrocyte assessed as hemolysis at 100 uM; assay type: cell-based; details: erythrocytes, read-out: Activity
Procedure, shortened: (§3)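 Human erythrocytes from heparinized blood, washed three times in 5 mM HEPES pH 7.4 with 150 mM NaCl. 10^7 cells/ml incubated with a range of peptide concentrations for 30 min at 37°C with gentle mixing. Supernatant absorbance read at 540 nm. 0.1% Triton X-100 lysis taken as maximum.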

[8] = Toxicity in human Erythrocyte assessed as hemolysis upto 75 uM; assay type: cell-based; procedure, shortened: as §3
[9] = tested on: Candida albicans; test: Fungicidal activity against Candida albicans ATCC 18804 at MFC pretreated with 50 uM carbonyl cyanide m-chlorophenylhydrazone for 2 hrs at 30 deg C; assay type: functional, organism-based
Procedure, shortened: (§4)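 Mid-log cells at 10^6/ml in phosphate buffer were preincubated 2 h at 30°C with shaking with 5 mM sodium azide or 50 µM CCCP. Peptides were then added at MFC for 2 h at 30°C. Cells plated on YEPD agar for 24 h and colonies counted as percent killing. Three independent experiments in duplicate.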

[10] = Drug localization in membranes of Candida albicans ATCC 18804 at 50% MFC by confocal microscopy; assay type: ADME; procedure, shortened: as §1
[11] = tested on: Candida albicans; test: Fungicidal activity against Candida albicans ATCC 18804 at MFC in presence of 25 mM NaCl; assay type: functional, organism-based; procedure, shortened: as §2
[12] = tested on: Candida albicans; test: Fungicidal activity against Candida albicans ATCC 18804 at MFC in presence of 0.5 mM Ca2+; assay type: functional, organism-based; procedure, shortened: as §2
[13] = tested on: Candida albicans; test: Fungicidal activity against Candida albicans ATCC 18804 at MFC in presence of 25 mM MgCl2; assay type: functional, organism-based; procedure, shortened: as §2
[14] = tested on: Candida albicans; test: Fungicidal activity against Candida albicans ATCC 18804 at MFC pretreated with 5 mM sodium azide for 2 hrs at 30 deg C; assay type: functional, organism-based; procedure, shortened: as §4
[15] = tested on: Candida albicans; test: Antifungal activity against Candida albicans ATCC 18804 after 24 hrs; assay type: functional; details: ATCC 18804, 24 h
Procedure, shortened: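 Mid-log C. albicans (subcultured 2 h in YEPD after 20 h aerobic growth at 30°C), washed and resuspended at 10^6 cells/ml in 10 mM phosphate buffer pH 7.4. Exposed to peptides for 2 h at 30°C, then diluted, plated on YEPD agar and incubated 24 h at 30°C. MFC = concentration giving no viable colonies. Averages of three independent experiments in duplicate.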

[16] = tested on: Candida albicans; test: Fungicidal activity against Candida albicans ATCC 18804 at MFC in presence of 5 mM CaCl2; assay type: functional, organism-based; procedure, shortened: as §2
[17] = tested on: Candida albicans; test: Fungicidal activity against Candida albicans ATCC 18804 at MFC in presence of 0.5 mM MgCl2; assay type: functional, organism-based; procedure, shortened: as §2

CC[C@H](C)[C@@H]1NC(=O)[C@H](CCC(N)=O)NC(=O)[C@H](CCC(=O)O)NC(=O)[C@H](CCC(=O)O)NC(=O)[C@H](CCCCN)NC(=O)[C@@H]2CCCN2C(=O)[C@H](CC(C)C)NC(=O)[C@@H](NC(=O)[C@@H](N)CO)CSSC[C@@H](C(=O)N[C@@H](CCCNC(=N)N)C(=O)N[C@@H](CCCNC(=N)N)C(=O)N[C@@H](CCCCN)C(=O)N[C@@H](CCCCN)C(=O)O)NC(=O)[C@H](CCCCN)NC(=O)[C@H](CCCNC(=N)N)NC(=O)CNC(=O)[C@H](CCCNC(=N)N)NC(=O)[C@H]([C@@H](C)O)NC(=O)[C@H](CO)NC(=O)[C@H](CCCCN)NC(=O)CNC1=O (H-SCLPKEEQIGKSTRGRKCRRKK-OH; disulfide 2-18)
Drug uptake [1]: Active
inhibition (percent killing) [2]: 50%
inhibition [3]: Active
Activity [4]: Active
inhibition [5]: inactive
Activity [6]: Active
hemolysis at 100 µM [7]: 15%
Activity [8]: Non-toxic
fungicidal activity (active/not active) [9]: Active
Drug uptake [10]: Active
inhibition [11]: Active
inhibition [12]: Active
inhibition [13]: Active
inhibition [14]: Active
MFC [15]: 16 µM (≈ 41.4 µg/mL)

CC[C@H](C)[C@@H]1NC(=O)[C@H](CCC(N)=O)NC(=O)[C@H](CCCCN)NC(=O)[C@H](Cc2ccc(O)cc2)NC(=O)[C@H](CCCNC(=N)N)NC(=O)[C@H](CCCNC(=N)N)NC(=O)[C@@H]2CCCN2C(=O)[C@@H](NC(=O)[C@@H](N)Cc2ccccc2)CSSC[C@@H](C(=O)N[C@@H](CCCCN)C(=O)O)NC(=O)[C@H](CCCCN)NC(=O)[C@H]([C@@H](C)O)NC(=O)CNC(=O)[C@@H]2CCCN2C(=O)[C@H](CC(C)C)NC(=O)CNC(=O)[C@H]([C@@H](C)O)NC(=O)CNC1=O (H-FCPRRYKQIGTGLPGTKCK-OH; disulfide 2-18)
Drug uptake [1]: Active
inhibition [16]: inactive
inhibition (percent killing) [2]: 50%
inhibition [3]: Active
Activity [4]: Active
inhibition [5]: inactive
Activity [6]: Active
inhibition [17]: Active
hemolysis at 100 µM [7]: 15%
Activity [8]: Non-toxic
fungicidal activity (active/not active) [9]: Active
Drug uptake [10]: Active
inhibition [11]: Active
inhibition [12]: Active
inhibition [14]: Active
MFC [15]: 18 µM (≈ 38.7 µg/mL)

CC[C@H](C)[C@@H]1NC(=O)[C@H](CCCCN)NC(=O)[C@H]([C@@H](C)O)NC(=O)[C@H](Cc2ccccc2)NC(=O)[C@H]([C@@H](C)CC)NC(=O)[C@@H]2CCCN2C(=O)[C@@H]2CSSC[C@@H](C(=O)N[C@@H](CCCCN)C(=O)O)NC(=O)[C@@H]3CSSC[C@H](NC(=O)[C@H](CC(N)=O)NC(=O)[C@H](Cc4ccc(O)cc4)NC(=O)[C@H](Cc4cnc[nH]4)NC(=O)[C@@H](N)CC(=O)O)C(=O)N[C@@H](C(C)C)C(=O)N[C@@H](CO)C(=O)N[C@@H](CO)C(=O)NCC(=O)NCC(=O)N[C@@H](CCC(N)=O)C(=O)N[C@@H](CSSC[C@H](NC(=O)[C@H]([C@@H](C)O)NC(=O)CNC(=O)[C@H](CCC(N)=O)NC1=O)C(=O)N[C@@H](Cc1ccc(O)cc1)C(=O)N[C@@H](CCCNC(=N)N)C(=O)NCC(=O)N[C@@H](CCCCN)C(=O)N[C@@H](C)C(=O)N[C@@H](CCCCN)C(=O)N3)C(=O)N[C@@H](CC(C)C)C(=O)N[C@@H](Cc1ccc(O)cc1)C(=O)N[C@@H](CO)C(=O)N[C@@H](C)C(=O)N2 (H-DHYNCVSSGGQCLYSACPIFTKIQGTCYRGKAKCCK-OH; disulfide 5-34, 12-27, 17-35)
inhibition [16]: inactive
inhibition (percent killing) [2]: 50%
inhibition [5]: inactive
inhibition [17]: Active
fungicidal activity (active/not active) [9]: inactive
inhibition [11]: inactive
inhibition [14]: inactive
MFC [15]: 7 µM (≈ 27.5 µg/mL)

CC[C@H](C)[C@@H]1NC(=O)[C@H](CCCCN)NC(=O)[C@H]([C@@H](C)O)NC(=O)[C@H](Cc2ccccc2)NC(=O)[C@H]([C@@H](C)CC)NC(=O)[C@@H]2CCCN2C(=O)[C@@H](NC(=O)[C@H](C)N)CSSC[C@@H](C(=O)N[C@@H](CCCCN)C(=O)O)NC(=O)[C@H](CCCCN)NC(=O)[C@H](C)NC(=O)[C@H](CCCCN)NC(=O)CNC(=O)[C@H](CCCNC(=N)N)NC(=O)[C@H](Cc2ccc(O)cc2)NC(=O)[C@H]([C@@H](C)O)NC(=O)CNC(=O)[C@H](CCC(N)=O)NC1=O (H-ACPIFTKIQGTYRGKAKCK-OH; disulfide 2-18)
Drug uptake [1]: Active
inhibition [16]: inactive
inhibition (percent killing) [2]: 50%
inhibition [3]: Active
Activity [4]: Active
inhibition [5]: inactive
Activity [6]: Active
inhibition [17]: Active
hemolysis at 100 µM [7]: 15%
Activity [8]: Non-toxic
fungicidal activity (active/not active) [9]: Active
Drug uptake [10]: Active
inhibition [11]: Active
inhibition [12]: Active
inhibition [14]: Active
MFC [15]: 18 µM (≈ 38 µg/mL)
